The text below walks through data of PMC5831081 (Biochemistry, 2017).

Molecules are shown by their SMILES. Changes are numbered by the printed parent chain. Values joined by “and” are separate entries in the source; they are usually repeats but may differ in a detail not shown here. Equal entries are not always repeated.

Data set [1] addresses T1, CYP2B4 (Oryctolagus cuniculus, UniProt P00178, H226Y).
T1 sequence (P00178 with tags, fused parts or gaps H226Y): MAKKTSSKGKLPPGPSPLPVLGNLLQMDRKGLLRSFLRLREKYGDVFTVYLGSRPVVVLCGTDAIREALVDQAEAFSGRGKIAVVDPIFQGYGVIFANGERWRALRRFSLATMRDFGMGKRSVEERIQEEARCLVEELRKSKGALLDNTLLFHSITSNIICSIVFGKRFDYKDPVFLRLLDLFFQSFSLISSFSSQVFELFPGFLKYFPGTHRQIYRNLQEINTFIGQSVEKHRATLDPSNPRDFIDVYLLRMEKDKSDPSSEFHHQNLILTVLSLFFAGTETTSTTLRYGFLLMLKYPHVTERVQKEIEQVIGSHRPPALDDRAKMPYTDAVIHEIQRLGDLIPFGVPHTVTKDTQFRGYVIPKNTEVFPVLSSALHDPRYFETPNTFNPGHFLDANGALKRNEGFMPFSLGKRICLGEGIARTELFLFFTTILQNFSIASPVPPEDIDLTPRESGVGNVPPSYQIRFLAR
As to the kind of experiment: NADPH oxidation assay. In kind it is biochemical, rabbit. The following applies: CYP:POR:cyt b5 1:4:2, 20 μM inhibitor, 37 °C. In outline:
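Purified CYP2B was reconstituted with POR and cyt b5 at CYP:POR:cyt b5 1:4:2, or 0:4:2 for the partner-only control. Mixtures contained ligand (20 µM unless stated) and 1% acetone in 300 µL. After 5 min preincubation at 37 °C, 0.2 mM NADPH was added. NADPH consumption was recorded kinetically as the A340 decrease (ε 6.22 mM-1 cm-1). Rates are nmol/min/nmol P450, mean ± SD of three independent experiments.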

Data set [2] deals with human CYP2B6. As to the kind of experiment: Spectral binding titration. The following applies: CYP2B6 spectral titration, with vs without POR.
The target of data set [3] is T2, CYP2B6 (Homo sapiens, UniProt P20813, K262R/Y226H).
T2 sequence (P20813 with tags, fused parts or gaps Y226H/K262R): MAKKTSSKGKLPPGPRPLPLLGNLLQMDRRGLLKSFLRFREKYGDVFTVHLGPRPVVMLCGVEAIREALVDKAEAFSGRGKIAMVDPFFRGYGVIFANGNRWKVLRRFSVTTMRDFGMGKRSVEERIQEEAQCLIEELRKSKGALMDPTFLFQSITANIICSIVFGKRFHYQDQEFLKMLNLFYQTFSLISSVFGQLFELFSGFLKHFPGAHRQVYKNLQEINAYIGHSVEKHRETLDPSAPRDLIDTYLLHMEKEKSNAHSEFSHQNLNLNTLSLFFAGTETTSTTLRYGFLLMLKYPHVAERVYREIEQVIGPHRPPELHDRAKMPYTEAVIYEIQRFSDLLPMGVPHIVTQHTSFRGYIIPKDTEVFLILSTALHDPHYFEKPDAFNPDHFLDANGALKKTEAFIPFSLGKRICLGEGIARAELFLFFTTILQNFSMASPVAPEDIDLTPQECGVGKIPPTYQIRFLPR
The data set is described as follows: Spectral binding titration. The following applies: for Kd: KS.

For data set [4], the target named is T3, CYP2B6 L363V (Homo sapiens, UniProt P20813, K262R/L363V/Y226H).
T3 sequence (P20813 with tags, fused parts or gaps Y226H/K262R/L363V limits assumed): T2 sequence (P20813 with tags, fused parts or gaps Y226H/K262R) with L344V
As to the kind of experiment: NADPH-dependent 7-EFC O-deethylation enzyme inhibition assay. In kind it is biochemical.

Data set [5] has as its target T1, CYP2B4. The data set is described as above. In kind it is biochemical, rabbit. The following applies: for mechanism of inhibition: CYP2B4, non-linear regression analysis.
Data set [6] has as its target T2, CYP2B6. Described as above. In kind it is biochemical. The following applies: for mechanism of inhibition: CYP2B6, non-linear regression analysis; for IC50: NADPH-based IC50, CYP2B6.
Data set [7] deals with T4, rabbit CYP2B4 (Oryctolagus cuniculus, UniProt P00178, A26S/E2A/G22K/H226Y/H23K/H27K/K25S/P24T/R29K).
T4 sequence (P00178 with tags, fused parts or gaps H226Y limits assumed): T1 sequence (P00178 with tags, fused parts or gaps H226Y)
The data set is described as follows: Spectral binding titration. The following applies: spectral binding titrations.

Data set [8] addresses T5, rat CYP2B1 (Rattus norvegicus, UniProt P00176).
T5 sequence (P00176 1-491): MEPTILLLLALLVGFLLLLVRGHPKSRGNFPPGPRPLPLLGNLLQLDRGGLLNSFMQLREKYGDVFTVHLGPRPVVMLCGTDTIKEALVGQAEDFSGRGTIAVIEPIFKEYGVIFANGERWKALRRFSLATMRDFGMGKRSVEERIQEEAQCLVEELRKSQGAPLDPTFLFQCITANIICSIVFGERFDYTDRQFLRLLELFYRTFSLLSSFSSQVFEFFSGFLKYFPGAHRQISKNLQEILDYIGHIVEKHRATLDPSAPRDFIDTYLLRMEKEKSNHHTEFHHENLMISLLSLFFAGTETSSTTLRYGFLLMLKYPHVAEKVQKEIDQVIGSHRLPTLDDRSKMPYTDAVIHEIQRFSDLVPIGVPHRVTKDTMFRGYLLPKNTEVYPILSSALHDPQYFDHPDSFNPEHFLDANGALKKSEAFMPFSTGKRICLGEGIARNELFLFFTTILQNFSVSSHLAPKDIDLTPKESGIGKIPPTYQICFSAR
The data set is described as follows: Spectral binding titration. The following applies: spectral binding titrations.

The target in data set [9] is T3, CYP2B6 L363V. The following applies: CYP2B6 L363V valine mutant.
For data set [10], the target named is T6, CYP2B4 I363V (Oryctolagus cuniculus, UniProt P00178, H226Y/I363V).
T6 sequence (P00178 with tags, fused parts or gaps H226Y/I363V limits assumed): T1 sequence (P00178 with tags, fused parts or gaps H226Y) with I344V
The following applies: CYP2B4 I363V valine mutant.

The target in data set [11] is T7, CYP2B1 (Rattus norvegicus, UniProt P00176).
T7 sequence (P00176 1-491): T5 sequence (P00176 1-491)
As to the kind of experiment: NADPH-dependent 7-EFC O-deethylation kinetics. In kind it is biochemical. In a few lines:
(§1)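 Purified CYP2B was reconstituted with POR and cyt b5 (molar 1:4:2 or 1:4:0), 2.5–5 pmol CYP, in 100 µL HEPES pH 7.4 with 7-EFC at 37 °C. After 5 min preincubation, 1 mM NADPH was added. After 5 min, reactions were quenched with ice-cold acetonitrile and diluted into 0.1 M Tris pH 9.0. 7-HFC was measured by fluorescence (ex 410/em 510 nm) against a daily 0–50 µM 7-HFC standard curve.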

Data set [12] concerns the target T6, CYP2B4 I363V. As to the kind of experiment: NADPH-dependent 7-EFC O-deethylation kinetics. Type of data set: biochemical, rabbit. In a few lines:
as §1

For data set [13], the target named is T2, CYP2B6. The data set is described as follows: Cumene hydroperoxide. The following applies: for IC50: CuOOH-based IC50, CYP2B6. In kind it is biochemical. In outline: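 Purified CYP2B6 was tested alone or with cyt b5 (CYP:cyt b5 1:2) in HEPES buffer at 37 °C, with 7-EFC near KM and varying test compound. Reactions started with 0.5 mM cumene hydroperoxide. For kinetics, 7-HFC formation was followed continuously in stirred 500 µL of 0–200 µM 7-EFC. Initial-slope rates were fitted to Michaelis–Menten. IC50 came from a four-parameter logistic fit. Mean ± SD, n=3.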

For data set [14], the target named is T2, CYP2B6. As to the kind of experiment: Incubation of POA with CYP2B6, UPLC-MS search for oxidative metabolites. In kind it is in vitro ADME. The following applies: POA incubated with CYP2B6, with or without NADPH.
[15] abbreviates: CYP2B6, with POR (1 μM CYP, 4 μM POR), HEPES buffer.
The mark [16] stands for this setting: CYP2B6, without POR, HEPES buffer.
Where [17] appears, read: CYP2B6, without POR, sucrose buffer.
Where [18] appears, read: KI, CYP2B6, CYP:POR:cyt b5 1:4:2, 0-200 μM 7-EFC, 37 °C.
[19] abbreviates: Ki,app (Cheng-Prusoff from IC50), CYP2B6, absence of cyt b5.
The mark [20] stands for this setting: Ki,app (Cheng-Prusoff from IC50), CYP2B6, presence of cyt b5.

Usually Kd stands for the concentration at which binding is half-saturated. For orientation: IC50 means the concentration at which inhibition is half-maximal. A higher IC50 goes with weaker potency in that assay. In general, Km refers to the substrate concentration at which the rate is half of its maximum.

In turn, `Nc1ccc(Oc2cc(Cl)c(Cl)cc2Cl)cc1` [2′4′5′TCPOA, 4-(2′,4′,5′-trichlorophenoxy)aniline] yielded an NADPH oxidation rate in data set [1] of 20±1 nmol/min/nmolP450. The “fold increase of KS (decrease in affinity) on including POR” value in data set [2] is listed as 4-6 fold; in data set [2] (listed as 2′4′5′-TCPOA), 5.8 fold. Also, the “Type-II (%)” value in data set [3] (setting [15]) is recorded as 17±3%; in data set [3] (setting [16]) it was 19±1%; in [3] (setting [17]), 9±1%. For the same compound, the values for the Kd in data set [3] (setting [15]), in data set [3] (setting [16]) and in data set [3] (setting [17]) were 8100 ± 1700 nM, 1400 ± 400 nM and 700 ± 300 nM, respectively. Moreover, the Ki in [4] was 750 ± 100 nM; in data set [5], 370 ± 40 nM; in [6] (setting [18]) it was 640 ± 80 nM; in data set [6] (setting [19]), 1800 nM; in [6] (setting [20]), 220 nM. Also, the mechanism of inhibition entry in data set [5] and in [6] was “competitive inhibitors” in each case. Moreover, the values for the IC50 in data set [6] (CYP:POR (no cyt b5)) and in data set [6] (CYP:POR:cyt b5) were 3700 ± 300 nM and 430 ± 40 nM, respectively.
As to `Nc1ccc(Cc2ccc(Cl)cc2Cl)cc1` [2′4′DCBA, 4-[(2′,4′-dichlorophenyl)methyl]aniline], the “relative affinity among the ligands tested” value in data set [7] was “highest affinity”; in data set [8], “highest affinity”; in [3] (spectral binding titrations, CYP2B6), “highest affinity”. Further, the “relative affinity among the congeners” value in [9] and in data set [10] was “highest affinity” each time.
Take `CCOc1ccc2c(C(F)(F)F)cc(=O)oc2c1` [7-EFC, 7-Ethoxy-4-(trifluoromethyl)coumarin, reference compound]: the “Michaelis constant for 7-EFC” value in data set [11] and in [12] was ~ 120 μM each time. Further, the “kcat of 7-EFC O-deethylation” value in data set [13] (CYP2B6 with CuOOH) is 0.007 s⁻¹. Further, the Km in [13] (human, CYP2B6 enzyme with cumene hydroperoxide, pH 7.4) is 56 µM.
`Nc1ccc(Oc2ccccc2)cc1` [POA, 4-(phenoxy)aniline]: the IC50 in data set [13] (CYP alone) stood at 38000 ± 7000 nM; in data set [13] (CYP:cyt b5) it was 44000 ± 14000 nM; in data set [6] (CYP:POR (no cyt b5)) it was 15000 ± 1000 nM; in data set [6] (CYP:POR:cyt b5) it was 27000 ± 5000 nM. The compound also returned an NADPH oxidation rate in [1] of 33±2 nmol/min/nmolP450. Besides, the “fold increase of KS (decrease in affinity) on including POR” value in [2] was 4.2 fold and 4-6 fold. Besides, the “Type-II (%)” value in [3] (setting [15]) was 9.2±3.3%; in data set [3] (setting [16]), 16±1%; in data set [3] (setting [17]), 26±1%. Moreover, the Kd in data set [3] (setting [15]) came out at 2800 ± 1400 nM; in data set [3] (setting [16]), 670 ± 360 nM; in [3] (setting [17]) it was 1200 ± 200 nM. Also, the Ki was found to be 67000 ± 10000 nM in [4]; 1300 ± 650 nM in data set [5]; 13000 ± 1900 nM in data set [6] (setting [18]); 7500 nM in data set [6] (setting [19]); 13500 nM in [6] (setting [20]). The mechanism of inhibition entry is reported as “non-competitive inhibitor” in data set [4] (CYP2B6 L363V, non-linear regression analysis); “competitive inhibitors” in data set [5]; “competitive inhibitors” in data set [6]. The “fold increase of IC50 by cyt b5” value in [6] (CYP2B6, NADPH-driven, with vs without cyt b5) amounted to 1.8 fold. The “CYP-mediated oxidative metabolites identified by UPLC-MS” value in [14] was “no potential CYP-mediated oxidative metabolites”.
